# Test results from ChEMBL document CHEMBL1156120, “18F stilbenes and styrylpyridines for PET imaging of A beta plaques in Alzheimer's disease: a miniperspective” (J Med Chem, 2010).
# pKi: −log10 of the molar value.
# Legend:
# [1] = molecular target: Amyloid-beta precursor protein (Homo sapiens, UniProt P05067); experiment: Binding affinity to Beta amyloid aggregates in Alzheimer's disease patient brain by competitive binding assay
# How it was run: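 Competition binding against ¹⁸F-AV-45 (0.04–0.06 nM, diluted in PBS) in postmortem AD brain homogenate (20–25 µg per assay). Competitors were serially diluted 10⁻⁵–10⁻¹⁰ M in PBS with 0.1% bovine serum albumin, in a final volume of 0.5 mL. Inhibition constant (Ki) derived from displacement.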
# [2] = Partition coefficient, log P at pH 7.4; format: physicochemical; conditions: octanol/water
# Amyloid-beta precursor protein, sequence (P05067 whole entry): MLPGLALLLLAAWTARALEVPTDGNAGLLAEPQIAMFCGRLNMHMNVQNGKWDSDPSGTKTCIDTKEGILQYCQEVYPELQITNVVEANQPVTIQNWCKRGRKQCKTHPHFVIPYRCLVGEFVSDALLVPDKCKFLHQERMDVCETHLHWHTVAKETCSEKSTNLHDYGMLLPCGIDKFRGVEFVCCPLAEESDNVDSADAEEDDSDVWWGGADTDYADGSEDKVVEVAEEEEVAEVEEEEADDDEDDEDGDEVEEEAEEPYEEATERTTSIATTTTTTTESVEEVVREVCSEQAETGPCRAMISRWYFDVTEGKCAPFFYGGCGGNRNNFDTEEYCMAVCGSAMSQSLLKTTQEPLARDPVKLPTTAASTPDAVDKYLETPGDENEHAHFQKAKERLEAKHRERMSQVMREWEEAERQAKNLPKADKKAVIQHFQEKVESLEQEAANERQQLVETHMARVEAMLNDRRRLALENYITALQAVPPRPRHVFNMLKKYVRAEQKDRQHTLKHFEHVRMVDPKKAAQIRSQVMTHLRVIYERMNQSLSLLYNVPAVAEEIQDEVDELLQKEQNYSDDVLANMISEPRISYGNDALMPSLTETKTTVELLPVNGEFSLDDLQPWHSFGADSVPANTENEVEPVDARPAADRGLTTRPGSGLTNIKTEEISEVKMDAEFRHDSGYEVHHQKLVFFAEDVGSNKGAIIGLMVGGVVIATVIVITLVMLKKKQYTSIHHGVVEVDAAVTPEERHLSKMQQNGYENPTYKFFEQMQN
Compound,pKi [1],logD [2]
CNc1ccc(/C=C/c2ccc(OCC(CO)C[18F])cc2)cc1 (centres undefined),–,2.95
CN(C)c1ccc(/C=C/c2ccccc2I)cc1,8.11,–
CNc1ccc(/C=C/c2ccc(OCCOCCOCCOCCOCCOCCOCCOCCOCCOCCF)cc2)cc1,7.91,–
COc1ccc(/C=C/c2cccc(I)c2)cc1,7.66,–
CNc1ccc(/C=C/c2ccc(OCCOCCOCCOCCOCCOCCOCCOCCF)cc2)cc1,8.05,–
CNc1ccc(/C=C/c2ccc(OCCOCCOCCOCCOCCOCCOCCOCCOCCF)cc2)cc1,7.73,–
CN(C)c1ccc(/C=C/c2ccc(F)cc2)cc1,7.66,–
CC(=C(C#N)C#N)c1ccc2cc(N(C)CCF)ccc2c1,6.76,–
CNc1ccc(/C=C/c2ccc(OCCOCCOCCOCCOCCOCCOCCF)cc2)cc1,8.09,–
O=C(O)c1cc(/N=N/c2ccc(-c3ccc(/N=N/c4ccc(O)c(C(=O)O)c4)cc3)cc2)ccc1O [CHRYSAMINE G],< 6.00,–
Oc1ccc(/C=C/c2cccc(I)c2)cc1,7.49,–

# The remaining lines, values ahead:
pKi [1],logD [2],Compound
8.77,–,CNc1ccc(-c2nc3ccc(O)cc3s2)cn1
8.54,–,CNc1ccc(/C=C/c2ccc(OCCOCCOCC[18F])nc2)cc1 [FLORBETAPIR F 18]
8.35,–,CN(C)c1ccc(/C=C/c2cccc(I)c2)cc1
8.30,–,CNc1ccc(/C=C/c2ccc(OCC(CO)CF)cc2)cc1 (centres undefined)
8.64,–,CN(C)c1ccc(/C=C/c2nc3ccccc3s2)cc1
8.70,–,CN(C)c1ccc(/C=C/c2ccc(I)cc2)cc1
9.13,–,CNc1ccc(-c2nc3ccc(O)cc3s2)cc1F [FLUTEMETAMOL]
8.12,–,CNc1ccc(/C=C/c2ccc(OCCOCCOCCOCCOCCOCCF)cc2)cc1
